Published values pooled from the literature.
Compare with care: the assays were run in different laboratories.
Target: 3-phosphoinositide-dependent protein kinase 1 (PDPK1, Homo sapiens, UniProt O15530)
Action: inhibitor

Structure (SMILES)	read-out	technique	tested at	inhibition
c1ccc(CNc2nc(N3CCOc4ccccc43)nc3c2CCCC3)cc1	target engagement in cells	chemoproteomics	20 mM	-11.8%
CNC(=O)c1cc(Oc2ccc(NC(=O)Nc3ccc(Cl)c(C(F)(F)F)c3)cc2)ccn1	enzyme activity	–	10 µM	8%
COc1cc2ncnc(Nc3ccc(Oc4ccccc4)c(C)c3C)c2cc1OC	enzyme activity	–	1 µM	-2%
O=C(CSc1nc2nccnc2c(=O)n1CCc1ccccc1)Nc1nccs1	enzyme activity	–	10 µM	11%
COc1cccc2c(NCc3ccccc3)nc(-n3c(N)nc4ccccc43)nc12	target engagement in cells	chemoproteomics	20 mM	-5.3%
Nc1ncc2cc(-c3c(Cl)cccc3-c3cccnc3)c(N3C[C@@H]4[C@@H](N)[C@@H]4C3)nc2n1	enzyme activity	FRET	25 µM	0%
CN(C)C1CCN(CC#Cc2nn(C3CCCC3)c3nc(NCc4ccccc4)ncc23)C1 (stereo not drawn)	enzyme activity	FRET	0.1 µM	0%
CSc1nc(C)c(-c2ccnc(Nc3ccc(N4CCOCC4)cc3)c2)[nH]1	enzyme activity	–	10 µM	41.3%
C=CC(=O)Nc1cc(Nc2nccc(Nc3cc(Cl)c(F)cc3C(C)(C)O)n2)c(OC)cc1N1CC[C@@H](N(C)C)C1	enzyme activity	–	1 µM	-2%
CCCS(=O)(=O)Nc1ccc(F)c(C(=O)c2c[nH]c3ncc(-c4ccc(Cl)cc4)cc23)c1F	enzyme activity	–	1 µM	< 10%
CN(c1ncccc1CNc1nc(Nc2ccc3c(c2)CC(=O)N3)ncc1C(F)(F)F)S(C)(=O)=O	enzyme activity	–	1 µM	36%
Cc1ccc(Nc2nccc(N(C)c3ccc4c(C)n(C)nc4c3)n2)cc1S(N)(=O)=O	enzyme activity	–	10 µM	34%
